Measured values reported in ChEMBL document CHEMBL1128260, “3-deaza- and 7-deaza-5'-noraristeromycin and their antiviral properties” (1995).
Converted amounts (≈) assume the structure as drawn.

Experiments:
Format in all cases: functional
MDCK [1] = experiment: Tested for the concentration required to cause a microscopically detectable alteration of MCDK cell morphology; conditions: Canis lupus familiaris; read-out: MIC50
In short: (§1)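 Confluent E6SM, HeLa, Vero or MDCK cell cultures exposed to varying test-compound concentrations and examined microscopically. The value is the concentration causing a microscopically detectable alteration of normal cell morphology.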

E6SM [2] = experiment: The minimum inhibitory concentration required to reduce Vaccinia virus induced cytopathicity by 50% in E6SM cells; conditions: Homo sapiens
In short: (§2)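 Confluent cell monolayers in microtiter trays were inoculated with 100 CCID50 of virus and allowed 1 h adsorption, then residual virus was removed. Cultures were incubated with varying compound concentrations (400, 200, 100, ... µg/mL). Cytopathicity was scored once it was complete in the untreated infected controls. The value is the concentration reducing virus-induced cytopathicity by 50%.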

HEL [3] = experiment: The minimum inhibitory concentration required to reduce TK-VZV(07-1) virus induced cytopathicity by 50% was measured on HEL cells; conditions: Homo sapiens; in short: as §2
HEL [4] = experiment: The minimum inhibitory concentration required to reduce TK-VZV(YS-R) virus induced cytopathicity by 50% was measured on HEL cells; conditions: Homo sapiens; in short: as §2
Vero [5] = experiment: The minimum inhibitory concentration required to reduce forest virus (ATCC VR-67) induced cytopathicity by 50% in Vero cells; conditions: Chlorocebus sabaeus; in short: as §2
HEL [6] = experiment: Tested for the concentration required to cause a microscopically detectable alteration of HEL cell morphology; conditions: Homo sapiens; read-out: MIC50
E6SM [7] = experiment: Tested for concentration required to cause a microscopically detectable alteration of E6SM cell morphology; conditions: Homo sapiens; read-out: MIC50; in short: as §1
Vero [8] = experiment: The minimum inhibitory concentration required to reduce Arenavirus (Tacaribe) induced cytopathicity by 50% was measured on Vero cells; conditions: Chlorocebus sabaeus; in short: as §2
CCRF-CEM [9] = experiment: The minimum inhibitory concentration required to reduce HIV-1(IIIB) virus induced cytopathicity by 50% was measured on CEM cells; conditions: Homo sapiens
In short: (§3)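 CEM cells at 250,000-300,000 cells/mL were infected with HIV-1 (IIIB) or HIV-2 (ROD) at 100 CCID50/mL. The infected suspension was added to serial compound dilutions and incubated 4 days at 37 °C. Cultures were then examined for syncytium (giant cell) formation, and the 50% inhibitory concentration was recorded.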

E6SM [10] = experiment: The minimum inhibitory concentration required to reduce Vesicular Stomatitis Virus induced cytopathicity by 50% in E6SM cells; conditions: Homo sapiens; in short: as §2
CCRF-CEM [11] = experiment: The minimum inhibitory concentration required to reduce HIV-2(ROD) virus induced cytopathicity by 50% was measured on CEM cells; conditions: Homo sapiens; in short: as §3
HEL [12] = experiment: The minimum inhibitory concentration required to reduce CMV(AD-169) virus induced cytopathicity by 50% was measured on HEL cells; conditions: Homo sapiens; in short: as §2
HeLa [13] = experiment: The minimum inhibitory concentration required to reduce Vesicular Stomatitis Virus induced cytopathicity by 50% in HeLa cells; conditions: Homo sapiens; in short: as §2
Vero [14] = experiment: The minimum inhibitory concentration required to reduce Sindbis virus ([…]) induced cytopathicity by 50% in Vero cells; conditions: Chlorocebus sabaeus; in short: as §2
E6SM [15] = experiment: The minimum inhibitory concentration required to reduce HSV-2(G) virus induced cytopathicity by 50% was measured on E6SM cells; conditions: Homo sapiens; in short: as §2
Vero [16] = experiment: The minimum inhibitory concentration required to reduce Arenavirus (Junin) induced cytopathicity by 50% was measured on Vero cells; conditions: Chlorocebus sabaeus; in short: as §2
MDCK [17] = experiment: The minimum inhibitory concentration required to reduce Influenza B virus induced cytopathicity by 50% was measured on MDCK cells; conditions: Canis lupus familiaris; in short: as §2
HEL [18] = experiment: The minimum inhibitory concentration required to reduce VZV(Oka) virus induced cytopathicity by 50% was measured on HEL cells; conditions: Homo sapiens; in short: as §2
E6SM [19] = experiment: The minimum inhibitory concentration required to reduce HSV-1(KOS) virus induced cytopathicity by 50% was measured on E6SM cells; conditions: Homo sapiens; in short: as §2
Vero [20] = experiment: The minimum inhibitory concentration required to reduce Parainfluenza virus type 3(ATCC VR-93) induced cytopathicity by 50% in Vero cells; conditions: Chlorocebus sabaeus; in short: as §2
HEL [21] = experiment: The minimum inhibitory concentration required to reduce CMV(Davis) virus induced cytopathicity by 50% was measured on HEL cells; conditions: Homo sapiens; in short: as §2
Vero [22] = experiment: Tested for concentration required to cause a microscopically detectable alteration of Vero cell morphology; conditions: Chlorocebus sabaeus; read-out: MIC50; in short: as §1
E6SM [23] = experiment: The minimum inhibitory concentration required to reduce TK HSV-1 (B2006) virus induced cytopathicity by 50% in E6SM cells; conditions: Homo sapiens; in short: as §2
HeLa [24] = experiment: The minimum inhibitory concentration required to reduce Polio-1 virus induced cytopathicity by 50% in HeLa cells; conditions: Homo sapiens; in short: as §2
CCRF-CEM [25] = experiment: Tested for concentration required to cause a microscopically detectable alteration of CEM cell morphology; conditions: Homo sapiens
[26] = tested on: Respiratory syncytial virus; experiment: The minimum inhibitory concentration required to reduce RSV(Long) virus induced cytopathicity by 50% in HeLa cells; conditions: human respiratory syncytial virus; in short: as §2
E6SM [27] = experiment: The minimum inhibitory concentration required to reduce TK-HSV-1(VMW 1837) virus induced cytopathicity by 50% in E6SM cells; conditions: Homo sapiens; in short: as §2
HEL [28] = experiment: The minimum inhibitory concentration required to reduce VZV(YS) virus induced cytopathicity by 50% was measured on HEL cells; conditions: Homo sapiens; in short: as §2
HeLa [29] = experiment: The minimum inhibitory concentration required to reduce Coxsackie B4 virus induced cytopathicity by 50% in HeLa cells.; conditions: Homo sapiens; in short: as §2
Vero [30] = experiment: The minimum inhibitory concentration required to reduce Reo-1 virus (ATCC VR-230) induced cytopathicity by 50% was measured in Vero cells; conditions: Chlorocebus sabaeus; in short: as §2
MDCK [31] = experiment: The minimum inhibitory concentration required to reduce Influenza A virus induced cytopathicity by 50% was measured on MDCK cells; conditions: Canis lupus familiaris; in short: as §2
HeLa [32] = experiment: Tested for concentration required to cause a microscopically detectable alteration of HeLa cell morphology; conditions: Homo sapiens; read-out: MIC50; in short: as §1

SMILES | Minimum cytotoxic concentration (MDCK [1]) [µg/mL] | MIC50 (E6SM [2]) [µg/mL] | MIC50 (HEL [3]) [µg/mL] | MIC50 (HEL [4]) [µg/mL] | MIC50 (Vero [5]) [µg/mL] | Minimum cytotoxic concentration (MCC) (HEL [6]) [µg/mL] | minimum cytotoxic concentration (microscopic alteration of cell morphology) (E6SM [7]) [µg/mL] | MIC50 (Vero [8]) [µg/mL] | MIC50 (CCRF-CEM [9]) [µg/mL] | MIC50 (E6SM [10]) [µg/mL] | MIC50 (CCRF-CEM [11]) [µg/mL] | MIC50 (HEL [12]) [µg/mL] | MIC50 (HeLa [13]) [µg/mL] | MIC50 (Vero [14]) [µg/mL] | MIC50 (E6SM [15]) [µg/mL] | MIC50 (Vero [16]) [µg/mL] | MIC50 (MDCK [17]) [µg/mL] | MIC50 (HEL [18]) [µg/mL] | MIC50 (E6SM [19]) [µg/mL] | MIC50 (Vero [20]) [µg/mL] | further results
Nc1nccc2c1ncn2C1CC(O)C(O)C1O (single isomer, unassigned; (-)) | > 200 | 0.4 (≈ 1.6 µM) | > 30 | > 40 | > 200 | > 200 | > 400 | > 40 | > 20 | 0.7 (≈ 2.8 µM) | > 20 | > 40 | 2 (≈ 7.99 µM) | > 200 | > 400 | > 40 | > 200 | > 40 | > 400 | 1 (≈ 4 µM) | MIC50 (HEL [21]): > 40 µg/mL; Minimum cytotoxic concentration (Vero [22]): > 200 µg/mL; MIC50 (E6SM [23]): 300 µg/mL (≈ 1200 µM); MIC50 (HeLa [24]): > 400 µg/mL; MIC50 (CCRF-CEM [25]): 27 µg/mL (≈ 108 µM); MIC50 [26]: > 150 µg/mL; MIC50 (E6SM [27]): 300 µg/mL (≈ 1200 µM); MIC50 (HEL [28]): > 40 µg/mL; MIC50 (HeLa [29]): > 400 µg/mL; MIC50 (Vero [30]): 7 µg/mL (≈ 28 µM); MIC50 (MDCK [31]): 150 µg/mL (≈ 599 µM); Minimum cytotoxic concentration (HeLa [32]): > 400 µg/mL
Nc1ncnc2c1ccn2[C@H]1C[C@@H](O)[C@H](O)[C@@H]1O | > 200 | 150 (≈ 599 µM) | > 40 | > 40 | > 200 | > 200 | > 400 | > 20 | > 500 | 70 (≈ 280 µM) | > 500 | > 40 | 300 (≈ 1200 µM) | > 200 | > 400 | > 20 | > 200 | > 40 | 300 (≈ 1200 µM) | 100 (≈ 400 µM) | MIC50 (HEL [21]): > 40 µg/mL; Minimum cytotoxic concentration (Vero [22]): > 400 µg/mL; MIC50 (E6SM [23]): 300 µg/mL (≈ 1200 µM); MIC50 (HeLa [24]): > 400 µg/mL; MIC50 (CCRF-CEM [25]): > 500 µg/mL; MIC50 [26]: 100 µg/mL (≈ 400 µM); MIC50 (E6SM [27]): 300 µg/mL (≈ 1200 µM); MIC50 (HEL [28]): > 40 µg/mL; MIC50 (HeLa [29]): > 400 µg/mL; MIC50 (Vero [30]): > 200 µg/mL; MIC50 (MDCK [31]): > 200 µg/mL; Minimum cytotoxic concentration (HeLa [32]): > 400 µg/mL
